Activity calls are given as the source filed them.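 The calls were made as follows: active = MIC at a fourfold reduction of 10 µM or lower; inactive = MIC at a fourfold reduction above 10 µM.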

The first test concerns IMP-1 P. aeruginosa KN20 growth with imipenem, OD600. In words: growth inhibition synergy, KN20 P. aeruginosa with imipenem – strain KN20, clinical isolate, powder samples, VIM-2 MBL inhibitor project, late-stage follow-up (AID 624095).
Conditions: not given
The method, boiled down: (§1)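 Assay system: log-phase bacteria. Read-out basis: MIC per CLSI. Doses: compound two-fold series in checkerboard. Medium: Mueller-Hinton broth with adjusted cations (CAMHB). Signal: turbidity measured by optical absorbance. Timing: ≥18 h aerobic incubation at 37 °C. Reagent: imipenem in two-fold serial dilutions, orthogonal to compound.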
For `O=C(CN1C(=O)/C(=C/c2c(Cl)cccc2Cl)SC1=S)NCc1ccccn1`, the MIC (usually the lowest concentration that inhibits growth of the organism) is > 100 µM (inactive).

Take `CCN(CC)OC(=O)CN1C(=O)/C(=C/c2c(Cl)cccc2Cl)SC1=S`: the MIC is > 100 µM (inactive).

`O=C(CN1C(=O)/C(=C/c2c(Cl)cccc2Cl)SC1=S)NN1CCNCC1`: the MIC is > 50 µM (inactive).

Take `O=C(CN1C(=O)/C(=C/c2c(Cl)ccc(Cl)c2Cl)SC1=S)NN1CCNCC1`: the MIC is > 50 µM (inactive).

On to `O=C(O)CN1C(=O)/C(=C/c2c(F)cccc2C(F)(F)F)SC1=S`, for which the MIC is > 50 µM (inactive).

As to `O=C(CN1C(=O)/C(=C/c2c(Cl)cccc2Cl)SC1=S)NN1CCN(Cc2ccccc2)CC1`, the MIC is > 50 µM (inactive).

As to `CN1CCN(NC(=O)CN2C(=O)/C(=C/c3c(F)cccc3C(F)(F)F)SC2=S)CC1`, the MIC was > 50 µM (inactive).

For the compound `O=C(CN1C(=O)/C(=C/c2c(Cl)cccc2Cl)SC1=S)NN1CCN(C(=O)c2ccccc2)CC1`, the MIC was > 50 µM (inactive).

Take `CC(=O)N1CCN(NC(=O)CN2C(=O)/C(=C/c3c(Cl)cccc3Cl)SC2=S)CC1`: the MIC is > 50 µM (inactive).

`CC(C)(C)OC(=O)N1CCN(NC(=O)CN2C(=O)/C(=C/c3c(Cl)ccc(Cl)c3Cl)SC2=S)CC1`: the MIC was > 50 µM (inactive).

Regarding `O=C(CN1C(=O)/C(=C/c2c(Cl)ccc(Cl)c2Cl)SC1=S)NN1CCCCC1`, the MIC is > 50 µM (inactive).

As for `CN1CCN(C(=O)CN2C(=O)/C(=C/c3c(Cl)ccc(Cl)c3Cl)SC2=S)CC1`, the MIC was > 50 µM (inactive).

Regarding `O=C(CN1C(=O)/C(=C/c2c(Cl)cccc2Cl)SC1=S)NN1CCCCC1`, the MIC was > 100 µM (inactive).

Turning to `CN1CCN(NC(=O)CN2C(=O)/C(=C/c3c(Cl)cccc3Cl)SC2=S)CC1`, the MIC was > 100 µM (inactive).

As for `CC(C)(C)OC(=O)N1CCN(NC(=O)CN2C(=O)/C(=C/c3c(Cl)cccc3Cl)SC2=S)CC1`, the MIC was > 100 µM (inactive).

As to `CN1CCN(NC(=O)CN2C(=O)/C(=C/c3c(C(F)(F)F)ccc(Cl)c3Cl)SC2=S)CC1`, the MIC was > 50 µM (inactive).

As for `O=C(O)CN1C(=O)/C(=C/c2c(Cl)cccc2Cl)SC1=S`, the MIC was > 100 µM (inactive).

Consider `CN1CCN(NC(=O)CN2C(=O)/C(=C/c3c(Cl)ccc(C(F)(F)F)c3Cl)SC2=S)CC1`, for which the MIC was > 50 µM (inactive).

Take `CC(C)N1CCN(NC(=O)CN2C(=O)/C(=C/c3c(Cl)cccc3Cl)SC2=S)CC1`: the MIC is > 50 µM (inactive).

`CN1CCN(NC(=O)CN2C(=O)/C(=C/c3c(F)cccc3Cl)SC2=S)CC1`: the MIC was > 50 µM (inactive).

Consider `CN1CCN(NC(=O)CN2C(=O)/C(=C/c3c(Cl)ccc(Cl)c3Cl)SC2=S)CC1`, for which the MIC was > 50 µM (inactive).

On to `O=C(CN1C(=O)/C(=C/c2c(Cl)ccc(Cl)c2Cl)SC1=S)NCc1ccccn1`, for which the MIC was > 50 µM (inactive).

System in the next test: not listed separately
The description is as above. The following applies: IMP-1 P. aeruginosa KN20 growth with imipenem, OD600; measured here: max imipenem fold potentiation; stronger effect = higher value. An outline of the steps: as §1
As to `CN1CCN(NC(=O)CN2C(=O)/C(=C/c3c(Cl)ccc(C(F)(F)F)c3Cl)SC2=S)CC1`, the fold potentiation is 2.

For the compound `CN1CCN(NC(=O)CN2C(=O)/C(=C/c3c(F)cccc3Cl)SC2=S)CC1`, the fold potentiation stood at 2.

As for `CN1CCN(NC(=O)CN2C(=O)/C(=C/c3c(Cl)ccc(Cl)c3Cl)SC2=S)CC1`, the fold potentiation was found to be 2.
